Reference: PMC4059944 (Nature, 2014)
Several values for one entry are separate records, joined by “and”; a condition that tells them apart may be missing. Identical values can stand only once.

B5: Ctf4 N-terminal deletion (Ctf4CTD, aa 461-927) (domain or fragment)
chain: THSFPISLANTGKFRYMPFSPAGTPFGFTDRRYLTMNEVGYVSTVKNSEQYSITVSFFDVGRFREYHFEDLFGYDLCFLNEKGTLFGQSKTGQIQYRPHDSIHSNWTKIIPLQAGERITSVAATPVRVIVGTSLGYFRSFNQFGVPFAVEKTSPIVALTAQNYRVFSVHYSQFHGLSYSLSELGTSSKRYYKRECPLPMSLPNINSDMKKDANLDYYNFNPMGIKSLFFSSYGDPCIFGSDNTLLLLSKWRSPEESKWLPILDSNMEIWKMSGGKETTDIHVWPLALAYDTLNCILVKGKHIWPEFPLPLPSEMEIRMPVFVKSKLLEENKAILNKKNEIGADTEAEEGEEDKEIQIPVSMAAEEEYLRSKVLSELLTDTLENDGEMYGNENEVLAALNGAYDKALLRLFASACSDQNVEKALSLAHELKQDRALTAAVKISERAELPSLVKKINNIREARYEQQLK

What was measured:
Ctf4CTD [1] = assay: X-ray crystallography of Ctf4CTD crystals soaked with peptide; assay type: binding, yeast (S. cerevisiae); conditions: soaked 24 hours at 19 °C
Ctf4CTD [2] = assay: Fluorescence polarization; assay type: binding, yeast (S. cerevisiae); conditions: fluorescence anisotropy, 25°C, 20 mM HEPES pH 7.2, 140 mM KCl, 5% (w/v) glycerol; 40 nM (Sld5) or 50 nM (Pol1) fluorescein-labeled peptide; mean of three independent experiments
[3] = target: T1, Ctf4CTD (yeast Ctf4 amino acids 471 to 927) (S. cerevisiae, UniProt Q01454 471-927); assay: pull-down
T1 sequence: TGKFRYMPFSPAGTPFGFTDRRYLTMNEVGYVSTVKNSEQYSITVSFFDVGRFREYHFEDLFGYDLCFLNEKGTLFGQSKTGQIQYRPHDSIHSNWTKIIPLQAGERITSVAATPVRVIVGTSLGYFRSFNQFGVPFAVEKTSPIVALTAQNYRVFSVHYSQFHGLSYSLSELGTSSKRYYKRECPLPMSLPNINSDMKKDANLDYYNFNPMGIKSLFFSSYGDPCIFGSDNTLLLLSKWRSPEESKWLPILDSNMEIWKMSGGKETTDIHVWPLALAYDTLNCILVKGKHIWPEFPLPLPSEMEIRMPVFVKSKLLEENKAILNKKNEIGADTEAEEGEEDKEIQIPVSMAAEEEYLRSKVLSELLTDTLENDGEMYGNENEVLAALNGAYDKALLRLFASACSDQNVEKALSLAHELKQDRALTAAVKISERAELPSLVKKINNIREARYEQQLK

[4] = target: T1, Ctf4CTD (yeast Ctf4 amino acids 471 to …); assay: native MS
[5] = target: B5; assay: negative-stain single-particle electron microscopy
Ctf4CTD trimer = assay: Single-particle electron microscopy of Ctf4CTD complexes; assay type: binding, yeast (S. cerevisiae)
[6] = target: T2, GINSPsf1ΔC (Strep III-tagged, for electron microscopy) (S. cerevisiae, UniProt Q12146 1-194; Q12488 1-164; P40359 1-213; Q03406 1-294); assay: negative-stain single-particle electron microscopy
T2 sequence 1: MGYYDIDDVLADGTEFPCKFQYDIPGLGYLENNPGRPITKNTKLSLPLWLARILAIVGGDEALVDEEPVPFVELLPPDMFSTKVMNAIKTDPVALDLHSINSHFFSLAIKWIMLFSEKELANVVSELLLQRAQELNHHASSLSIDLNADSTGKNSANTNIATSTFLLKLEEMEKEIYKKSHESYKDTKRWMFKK
T2 sequence 2: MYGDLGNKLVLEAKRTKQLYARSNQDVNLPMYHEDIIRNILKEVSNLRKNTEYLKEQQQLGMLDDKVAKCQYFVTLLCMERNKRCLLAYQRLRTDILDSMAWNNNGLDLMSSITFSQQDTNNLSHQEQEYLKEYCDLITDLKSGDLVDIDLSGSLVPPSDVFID
T2 sequence 3: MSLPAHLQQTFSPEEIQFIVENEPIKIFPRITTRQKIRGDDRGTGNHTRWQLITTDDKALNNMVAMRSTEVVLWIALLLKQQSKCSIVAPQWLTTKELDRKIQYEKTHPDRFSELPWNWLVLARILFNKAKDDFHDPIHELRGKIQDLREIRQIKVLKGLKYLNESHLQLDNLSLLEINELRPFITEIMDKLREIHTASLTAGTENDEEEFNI
T2 sequence 4: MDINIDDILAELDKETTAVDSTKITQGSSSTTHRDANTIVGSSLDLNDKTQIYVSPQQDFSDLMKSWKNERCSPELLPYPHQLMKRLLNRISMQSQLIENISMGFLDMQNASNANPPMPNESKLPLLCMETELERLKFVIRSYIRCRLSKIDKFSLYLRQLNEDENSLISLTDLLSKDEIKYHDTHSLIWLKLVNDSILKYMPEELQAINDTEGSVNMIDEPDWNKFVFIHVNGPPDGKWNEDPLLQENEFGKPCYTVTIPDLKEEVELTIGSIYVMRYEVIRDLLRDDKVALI

[7] = target: the molecule itself; assay: negative-stain single-particle electron microscopy
[8] = Multi-angle laser scattering; assay type: physicochemical, yeast (S. cerevisiae); conditions: size exclusion chromatography - MALS
Summary of the method: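 Recombinant His-tagged full-length yeast Ctf4, expressed in E. coli BL21(DE3)-CodonPlus (1 mM IPTG, 37°C, 2 h), purified by Ni-NTA, Mono Q ion exchange and Superdex 200 gel filtration. About 100 μg loaded onto an HPLC size-exclusion column equilibrated in 150 mM NaCl, 20 mM Tris pH 8.0, 1 mM DTT. Eluate read by 8-angle light scattering and refractive index detectors.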

CMG helicase = conditions: yeast cells; cited from earlier work

Molecule: 137-IDNFDDILGEFES-149 [Pol1 peptide]
- occupancy of binding sites in Ctf4CTD trimer crystal (Ctf4CTD [1]; open crystal form): occupies each of the two binding sites available in this crystal form
- conformational change in helical domain of Ctf4CTD on binding (Ctf4CTD [1]): does not induce an appreciable conformational change in the helical domain of Ctf4CTD

Molecule: MDINIDDILAELDKETTAV [Sld5]
- mode of interaction with Ctf4 (Ctf4CTD [1]; compared with Ctf4-binding motif of Pol1): near-identical mode of interaction

Molecule: 1- MDINIDDILAELDKETTAV -19 [Ctf4-binding sequence of Sld5]
- tighter association with Ctf4 compared to Pol1 (fold) (Ctf4CTD [2]): ~ 5 fold

B1: GST-Sld5 (1-20) D7A (domain or fragment)
chain: MDINIDAILAELDKETTAVD
- binding result [3]: binds

B2: Sld5 peptide 1-MDINIDDILAELDKETTAV-19 (peptide)
peptide: MDINIDDILAELDKETTAV
- stoichiometry N [4]: 1 peptides per Ctf4CTD trimer and 2 peptides per Ctf4CTD trimer and 3 peptides per Ctf4CTD trimer

B3: Pol1NTD (Pol1-NTD-ProteinA: N-terminal region of Pol1, residues 1 to 351, fused to Protein A) (domain or fragment)
chain: MSSKSEKLEKLRKLQAARNGTSIDDYEGDESDGDRIYDEIDEKEYRARKRQELLHDDFVVDDDGVGYVDRGVEEDWREVDNSSSDEDTGNLASKDSKRKKNIKREKDHQITDMLRTQHSKSTLLAHAKKSQKKSIPIDNFDDILGEFESGEVEKPNILLPSKLRENLNSSPTSEFKSSIKRVNGNDESSHDAGISKKVKIDPDSSTDKYLEIESSPLKLQSRKLRYANDVQDLLDDVENSPVVATKRQNVLQDTLLANPPSAQSLADEEDDEDSDEDIILKRRTMRSVTTTRRVNIDSRSNPSTSPFVTAPGTPIGIKGLTPSKSLQSNTDVATLAVNVKKEDVVDPETDT
- binding result [5]: binds
- Ctf4CTD - GINS - Pol1NTD complexes observed (Ctf4CTD trimer; reconstituted hetero-assemblies, Pol1 residues 1 to 351 fused to Protein A): varied stoichiometries, with partial or full occupancy of the Ctf4 trimer
- Ctf4CTD - Pol1NTD complex observed (Ctf4CTD trimer; reference-free class averages, box size 448 Å): ring-shaped core linked to one mobile globular density

B4: GST-Sld5 (residues 1 to 20) (domain or fragment)
chain: MDINIDDILAELDKETTAVD
- binding result [3]: binds

Molecule: B5
- binding result [6]: binds
- stoichiometry N [7]: 3

B6: Ctf4: full-length yeast Ctf4 protein (protein)
chain: MVSVIDKLVFDFGGKTLVSLAPDNNTLCVANKNGLTKILKTNNPEEEPETLDSSKLVSSIKCYSNSHFLMTTMQGDALRYNIDSSQEELLARFALPLRDCCVIHSGKMAVFGGDDLELILLELDDETHKKHAIKIDEQVSQISYNSQMNILAVSMINGKVQIFSLTSTIPNKVHELNDYIVANSYDDTHRDKILSNMMDDIDKDNDNDLSETADPDENNVADPEFCAANRICTRVAWHPKGLHFALPCADDTVKIFSIKGYSLQKTLSTNLSSTKAHFIDLQFDPLRGTYIAAVDLNNKLTVWNWETSEIHYTREFKRKITNIAWKIQADSKTLDLVLGTWSGSIAIVQNLAESVVSNIPDQSVAESSTKHGLFVDSESDLENLEGNDDINKSDKLFSDITQEANAEDVFTQTHDGPSGLSEKRKYNFEDEEDFIDDDDGAGYISGKKPHNEHSYSRVHKTHSFPISLANTGKFRYMPFSPAGTPFGFTDRRYLTMNEVGYVSTVKNSEQYSITVSFFDVGRFREYHFEDLFGYDLCFLNEKGTLFGQSKTGQIQYRPHDSIHSNWTKIIPLQAGERITSVAATPVRVIVGTSLGYFRSFNQFGVPFAVEKTSPIVALTAQNYRVFSVHYSQFHGLSYSLSELGTSSKRYYKRECPLPMSLPNINSDMKKDANLDYYNFNPMGIKSLFFSSYGDPCIFGSDNTLLLLSKWRSPEESKWLPILDSNMEIWKMSGGKETTDIHVWPLALAYDTLNCILVKGKHIWPEFPLPLPSEMEIRMPVFVKSKLLEENKAILNKKNEIGADTEAEEGEEDKEIQIPVSMAAEEEYLRSKVLSELLTDTLENDGEMYGNENEVLAALNGAYDKALLRLFASACSDQNVEKALSLAHELKQDRALTAAVKISERAELPSLVKKINNIREARYEQQLK
- oligomeric state in solution (MALS) [8]: stable homotrimers in solution
- oligomeric state in solution (MALS) ([8]; listed as full-length Ctf4): stable trimer in solution
- salt concentration resisted by association of Ctf4 with CMG (CMG helicase): ≥ 700 mM

B7: Pol1 peptide 137-IDNFDDILGEFES-149 (peptide)
peptide: IDNFDDILGEFES
- stoichiometry N [4]: 1 peptides per Ctf4CTD trimer and 2 peptides per Ctf4CTD trimer and 3 peptides per Ctf4CTD trimer

B8: GST-Sld5 (1-20) L12A (domain or fragment)
chain: MDINIDDILAEADKETTAVD
- binding result [3]: binds
